Laboratory results published in PMC9339567 (Journal of Food and Drug Analysis, 2016).
Entries after “also recorded” stand apart in the source; their conditions may differ. Where no end group is shown, it is not given here.

Legend:
[1] = ref 32 (Sampath Kumar et al); cited from earlier work
[2] = cited from earlier work
[3] = ref 28 (Tanzadehpanah et al); cited from earlier work
[4] = tested on: HFLF-PI 5 cells; experiment: Cytotoxicity assay; assay type: cell-based, human; conditions: 0–1 mg/mL, MTT 570 nm
How it was run: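 HFLF-PI 5 human lung cells were grown in RPMI with penicillin/streptomycin and 10% FBS at 37°C, 5% CO2. Cells were seeded at 1 × 10^5 cells/mL and, at 75% confluence, exposed to test compound at 0–1 mg/mL for 24, 48 or 72 hours, with PBS as control. After PBS washes, MTT (5 mg/mL stock) was added overnight at 37°C and formazan dissolved in DMSO. A570 was read and cytotoxicity % calculated relative to control.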

[5] = ABTS radical scavenging activity assay; conditions: 6 minutes incubation, absorbance 734 nm; triplicate
[6] = DPPH radical scavenging assay; conditions: 15 μg/mL; absorbance 517 nm, 30 minutes in dark, room temperature; triplicate
How it was run: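 Test compound at 0.007–1 mg/mL, or GSH positive control over the same range, was mixed with an equal volume of 99.5% ethanol containing 0.02% DPPH. The mixture was held 30 minutes in the dark at room temperature and A517 read, with distilled water replacing sample as control. Scavenging % = (Acontrol − Asample)/Acontrol × 100; triplicate.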

ACFL
Inhibition of the oxidation process relative to α-tocopherol [1]: greater levels of inhibition of the oxidation process

HGPLGPL
Activity against ROS and linoleic acid peroxidation [2]: strong activity

LTEQESGVPVMK
IC50 DPPH radical scavenging [3]: 28.6 ± 1.08 µg/mL

WESLSRLLG [WG-9]
Effect on cell viability ([4]; 24 hours, triplicate): no significantly effect on cell viability; also recorded: no significant cytotoxic effect | Effect on cell viability ([4]; 48 hours, p < 0.05): significantly reduced | Effect on cell viability ([4]; 72 hours, p < 0.05): significantly reduced

glutathione [GSH]
IC50 ABTS radical scavenging [5]: < 15 µg/mL | DPPH-radical scavenging [6]: 67%
